Measurements as given in ChEMBL document CHEMBL4610112, “Novel Pyrrolopyridone Bromodomain and Extra-Terminal Motif (BET) Inhibitors Effective in Endocrine-Resistant ER+ Breast Cancer with Acquired Resistance to Fulvestrant and Palbociclib” (J Med Chem, 2020).
Calls of active or inactive are those of the source. The calls are words filed in the database; no cut-off is given here.

Legend:
[1] = Growth inhibition of fulvestrant-resistant human MCF7:CFR cells measured after 5 days by Hoechst 33342 dye based imaging analysis; type: functional, cell-based; conditions: 120 h
In short: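 MCF-7:CFR cells kept 2 days in phenol red-free RPMI 1640 with 10% charcoal–dextran FBS, then seeded at 2000 cells/well. Single treatment at 0.1 nM–10 μM (0.1% DMSO final) for 5 days. Nuclei stained with Hoechst 33342 and counted by imaging. Survival normalized to DMSO (100%) and JQ1 3 μM (0%). Mean ± SEM from at least two passages, triplicates in each.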

MCF7:TAM1 [2] = assay: Antitumor activity against human MCF7:TAM1 cells xenografted in ovariectomized athymic Nude-Foxn1 mouse assessed as tumor growth inhibition at 50 mg/kg/day, po administered via gavage for 4 weeks in presence of fulvestrant; type: functional, organism-based
In short: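 Orthotopic xenografts of MCF-7:Tam1 cells in 4–6 week old female ovariectomized athymic nude (nude/Foxn1) mice, established with daily tamoxifen 1.5 mg/mouse. Daily oral gavage at 50 (mg/kg)/day for 4 weeks in 0.5% (w/v) HPMC/TWEEN80 1% in water, given alongside fulvestrant 1 mg/mouse/week sc. Tumor volume measured weekly by caliper as length × width² × π/6. TGI computed from day 28 versus initial volumes, relative to vehicle.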

[3] = target: T1, Bromodomain-containing protein 4 (Homo sapiens, UniProt O60885); assay: Displacement of APC-labeled biotinylated-avidin from Euphorium-chelated recombinant human BRD4 bromodomain 1 expressed in Escherichia coli preincubated for 15 mins followed by APC-labeled biotinylated-avidin addition and measured after 1 hr under dark condition by TR-FRET assay
[4] = target: T1, Bromodomain-containing protein 4; assay: Displacement of APC-labeled biotinylated-avidin from Euphorium-chelated recombinant human BRD4 bromodomain 2 expressed in Escherichia coli preincubated for 15 mins followed by APC-labeled biotinylated-avidin addition and measured after 1 hr under dark condition by TR-FRET assay
CYP2D6 = CYP2D6 (Homo sapiens, UniProt P10635); assay: Inhibition of human CYP2D6 at 10 uM; type: ADME
MCF7:CFR [5] = assay: Growth inhibition of fulvestrant-resistant human MCF7:CFR 3D spheroid cells at 100 nM supplemented with fresh medium containing compound every 2 to 3 days for 9 days by celltitre-glo assay relative to control; type: functional
In short: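 MCF-7:CFR cells seeded at 1000 cells/well in ultralow-attachment round-bottom plates and grown 24 h untreated as spheroids. Half the medium then replaced with 2× treatment medium, repeated every 2–3 days. Viability read by CellTiter-Glo 3D luminescence at day 9 and normalized to blank (medium plus reagent).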

MCF7:CFR [6] = assay: Down regulation of c-MYC gene expression in fulvestrant-resistant human MCF7:CFR cells at 100 nM measured after 24 hrs; type: functional, cell-based
In short: (§1)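 MCF-7:CFR cells exposed to compound at 100 nM, with DMSO (0.01%) as control, for 24 h. RNA extracted and analysed by RNA-seq. Values are log2-fold changes in gene expression against the vehicle control.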

MCF7:CFR [7] = assay: Down regulation of n-MYC gene expression in fulvestrant-resistant human MCF7:CFR cells at 100 nM measured after 24 hrs; type: functional, cell-based; in short: as §1
MCF7:CFR [8] = assay: Up regulation of CDKN1B gene expression in fulvestrant-resistant human MCF7:CFR cells at 100 nM measured after 24 hrs; type: functional, cell-based; in short: as §1
MCF7:CFR [9] = assay: Down regulation of cyclin-D gene expression in fulvestrant-resistant human MCF7:CFR cells at 100 nM measured after 24 hrs; type: functional, cell-based; in short: as §1
MCF7:CFR [10] = assay: Growth inhibition of fulvestrant-resistant human MCF7:CFR cells at < 300 nM treated for 3 hrs followed by compound washout and measured after 5 days by Hoechst 33342 dye based imaging analysis; type: functional, cell-based
[11] = Protein binding in plasma (unknown origin); type: ADME, cell-free; conditions: human
In short: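 Protein binding reported as percent bound, ketoconazole as reference compound. Run by a contract lab.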

CYP2A6 = CYP2A6 (Homo sapiens, UniProt P11509); assay: Inhibition of human CYP2A6 at 10 uM; type: ADME
MCF7:TAM1 [12] = assay: Antitumor activity against human MCF7:TAM1 cells xenografted in ovariectomized athymic Nude-Foxn1 mouse assessed as tumor growth inhibition at 50 mg/kg/day, po administered via gavage for 4 weeks; type: functional, organism-based
CYP2C8 = CYP2C8 (Homo sapiens, UniProt P10632); assay: Inhibition of human CYP2C8 at 10 uM; type: ADME
CYP3A4 = CYP3A4 (Homo sapiens, UniProt P08684); assay: Inhibition of human CYP3A4 at 10 uM; type: ADME
CYP3A4, sequence (P08684 whole entry): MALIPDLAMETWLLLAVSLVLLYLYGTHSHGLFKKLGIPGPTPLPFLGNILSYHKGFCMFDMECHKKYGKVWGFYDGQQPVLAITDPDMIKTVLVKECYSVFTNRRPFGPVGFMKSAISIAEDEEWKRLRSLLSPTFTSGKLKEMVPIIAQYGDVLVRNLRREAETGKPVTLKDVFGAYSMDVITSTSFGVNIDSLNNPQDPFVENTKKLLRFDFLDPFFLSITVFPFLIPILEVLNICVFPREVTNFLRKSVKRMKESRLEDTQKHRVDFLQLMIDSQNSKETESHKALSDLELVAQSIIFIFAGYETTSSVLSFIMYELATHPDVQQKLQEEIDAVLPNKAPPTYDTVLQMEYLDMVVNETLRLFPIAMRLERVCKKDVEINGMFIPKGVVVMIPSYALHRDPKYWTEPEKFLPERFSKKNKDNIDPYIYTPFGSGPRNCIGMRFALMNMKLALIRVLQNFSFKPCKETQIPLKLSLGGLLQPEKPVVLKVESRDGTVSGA

CYP2C8, sequence (P10632 whole entry): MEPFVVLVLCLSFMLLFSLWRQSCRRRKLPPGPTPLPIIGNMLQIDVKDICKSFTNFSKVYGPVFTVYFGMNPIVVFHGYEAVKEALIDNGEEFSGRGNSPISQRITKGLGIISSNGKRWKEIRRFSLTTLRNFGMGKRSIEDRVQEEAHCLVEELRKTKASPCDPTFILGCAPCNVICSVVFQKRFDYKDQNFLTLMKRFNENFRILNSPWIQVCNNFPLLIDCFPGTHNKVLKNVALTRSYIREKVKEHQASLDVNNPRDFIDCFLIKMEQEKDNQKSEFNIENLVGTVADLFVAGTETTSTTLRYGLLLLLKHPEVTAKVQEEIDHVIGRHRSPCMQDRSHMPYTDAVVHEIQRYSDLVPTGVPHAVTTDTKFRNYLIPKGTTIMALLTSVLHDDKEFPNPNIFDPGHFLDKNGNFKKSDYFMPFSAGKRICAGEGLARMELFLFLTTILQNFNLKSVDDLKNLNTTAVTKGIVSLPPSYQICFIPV
CYP2D6, sequence (P10635 whole entry): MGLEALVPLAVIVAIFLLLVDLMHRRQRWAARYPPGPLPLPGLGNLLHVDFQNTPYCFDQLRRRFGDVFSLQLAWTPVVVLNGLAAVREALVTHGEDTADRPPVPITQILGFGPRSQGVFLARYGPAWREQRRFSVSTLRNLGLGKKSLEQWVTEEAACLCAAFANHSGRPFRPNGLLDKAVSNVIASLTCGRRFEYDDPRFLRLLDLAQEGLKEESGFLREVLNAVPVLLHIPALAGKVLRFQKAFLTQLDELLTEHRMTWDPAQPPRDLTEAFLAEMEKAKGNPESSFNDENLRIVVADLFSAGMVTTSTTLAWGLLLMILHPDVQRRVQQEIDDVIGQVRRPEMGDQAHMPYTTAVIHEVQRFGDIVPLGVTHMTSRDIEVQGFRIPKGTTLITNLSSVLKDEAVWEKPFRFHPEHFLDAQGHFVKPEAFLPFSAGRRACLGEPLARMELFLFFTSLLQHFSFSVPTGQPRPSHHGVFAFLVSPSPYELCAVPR
CYP2A6, sequence (P11509 whole entry): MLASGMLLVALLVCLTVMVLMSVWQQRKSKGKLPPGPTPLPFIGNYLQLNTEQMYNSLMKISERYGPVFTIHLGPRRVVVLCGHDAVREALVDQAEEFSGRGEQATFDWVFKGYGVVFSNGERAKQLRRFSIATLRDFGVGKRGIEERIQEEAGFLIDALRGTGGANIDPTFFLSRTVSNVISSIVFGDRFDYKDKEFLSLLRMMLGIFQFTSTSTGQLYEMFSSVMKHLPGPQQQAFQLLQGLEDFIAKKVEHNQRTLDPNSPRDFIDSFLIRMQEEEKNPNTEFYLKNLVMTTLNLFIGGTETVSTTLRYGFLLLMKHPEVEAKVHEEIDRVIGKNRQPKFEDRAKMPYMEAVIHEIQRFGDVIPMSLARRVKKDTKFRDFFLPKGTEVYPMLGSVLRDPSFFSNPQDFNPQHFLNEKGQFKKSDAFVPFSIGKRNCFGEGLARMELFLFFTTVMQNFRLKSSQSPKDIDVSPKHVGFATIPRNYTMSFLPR

CCS(=O)(=O)N(c1cccc2c1nc(-c1cn(C)c3c(=O)[nH]ccc13)n2Cc1ccc(F)cc1)S(=O)(=O)CC
IC50 [1]: 1780 nM

CCNC(=O)C[C@@H]1N=C(c2ccc(Cl)cc2)c2cc(OC)ccc2-n2c(C)nnc21
TGI (MCF7:TAM1 [2]): Active

Cc1cc(F)cc(C)c1Cn1ccc2cc(NS(C)(=O)=O)cc(-c3cn(C)c4c(=O)[nH]ccc34)c21
IC50 [3]: 1400 nM
IC50 [1]: 526 nM

Cc1cc(F)ccc1Cn1ccc2cc(NS(C)(=O)=O)cc(-c3cn(C)c4c(=O)[nH]ccc34)c21
IC50 [3]: 1000 nM
IC50 [1]: 3580 nM

CCS(=O)(=O)Nc1cccc2c1nc(-c1cn(C)c3c(=O)[nH]ccc13)n2Cc1ccc(F)cc1
IC50 [3]: 1430 nM
IC50 [1]: 708 nM

Cn1cc(-c2cc(NS(C)(=O)=O)c3ccn(CC4CC(F)(F)C4)c3c2)c2cc[nH]c(=O)c21
IC50 [3]: 161 nM
IC50 [1]: 62 nM

Cn1cc(-c2cc(NS(C)(=O)=O)c3cnn(Cc4ccc(F)cc4)c3c2)c2cc[nH]c(=O)c21
IC50 [3]: 89 nM
IC50 [1]: 68 nM

Cn1cc(-c2cc(C(C)(C)O)c3ccn(C(C)(c4ccccn4)c4ccccn4)c3c2)c2cc[nH]c(=O)c21
IC50 [3]: 39.6 nM
IC50 [1]: 20 nM
IC50 [4]: 220 nM

CCS(=O)(=O)Nc1cc(-c2cn(C)c3c(O)nccc23)cc2c1cnn2Cc1ccc(F)cc1
IC50 [3]: 54 nM
IC50 [1]: 25 nM

Cn1cc(-c2cc(NS(C)(=O)=O)c3ccn(Cc4cccc(F)c4)c3c2)c2cc[nH]c(=O)c21
IC50 [3]: 174 nM
IC50 [1]: 70 nM

CCS(=O)(=O)Nc1cc(-c2cn(C)c3c(=O)[nH]ccc23)cc2c1ccn2Cc1ccc(F)cc1
IC50 [3]: 48 nM
IC50 [1]: 56 nM

CCS(=O)(=O)Nc1cc(-c2cn(C)c3c(=O)[nH]ccc23)cc2c1ccn2C(c1ccccc1)c1ccccc1
IC50 [3]: 83 nM
IC50 [1]: 15 nM

CCC(c1ccccn1)(c1ccccn1)n1ccc2c(NS(=O)(=O)CC)cc(-c3cn(C)c4c(=O)[nH]ccc34)cc21
IC50 [3]: 9.4 nM
IC50 [1]: 2.2 nM

Cn1cc(-c2cc(NS(C)(=O)=O)c3ccn(Cc4ccc(F)cc4)c3c2)c2ccnc(O)c21
IC50 [3]: 96 nM
IC50 [1]: 17 nM

Cc1cccc(C)c1Cn1ccc2c(NS(C)(=O)=O)cc(-c3cn(C)c4c(=O)[nH]ccc34)cc21
IC50 [3]: 175 nM
IC50 [1]: 49 nM

COc1ccc2c(c1)[C@]13CCCC[C@@H]1[C@H](C2)N(C)CC3 [DEXTROMETHORPHAN]
inhibition at 10 µM (CYP2D6): 94.4%

Cn1cc(-c2cc(NS(C)(=O)=O)cc3ccn(Cc4ccc(F)cc4)c23)c2cc[nH]c(=O)c21
IC50 [3]: 1180 nM
IC50 [1]: 1990 nM

Cc1sc2c(c1C)C(c1ccc(Cl)cc1)=N[C@@H](CC(=O)OC(C)(C)C)c1nnc(C)n1-2
IC50 [1]: 90 nM
growth inhibition (GI) (MCF7:CFR [5]): Active
Activity (MCF7:CFR [6]): Active
Activity (MCF7:CFR [7]): Active
Activity (MCF7:CFR [8]): Active
Activity (MCF7:CFR [9]): Active
growth inhibition (GI) (MCF7:CFR [10]): inactive

CCS(=O)(=O)Nc1cc(-c2cn(C)c3c(=O)[nH]ccc23)cc2c1ccn2Cc1c(C)cccc1C
IC50 [3]: 158 nM
IC50 [1]: 35 nM

COc1nnc2ccc(N3CCC(c4ccc(OCCN5CCN(C)C(=O)[C@H]5C)cc4)CC3)nn12
growth inhibition (GI) (MCF7:CFR [5]): Active

C[C@]12CC[C@@H]3c4ccc(O)cc4C[C@@H](CCCCCCCCC[S+]([O-])CCCC(F)(F)C(F)(F)F)[C@H]3[C@@H]1CC[C@@H]2O (some centres not stated)
growth inhibition (GI) (MCF7:CFR [5]): inactive

Cc1cc(F)ccc1Cn1ccc2c(NS(C)(=O)=O)cc(-c3cn(C)c4c(=O)[nH]ccc34)cc21
IC50 [3]: 600 nM
IC50 [1]: 119 nM

CC(=O)N1CCN(c2ccc(OCC3COC(Cn4ccnc4)(c4ccc(Cl)cc4Cl)O3)cc2)CC1 (configuration not stated) [KETOCONAZOLE]
PPB [11]: 98.35%

O=c1ccc2ccccc2o1 [COUMARIN]
inhibition at 10 µM (CYP2A6): 98.2%

CC/C(=C(\c1ccccc1)c1ccc(OCCN(C)C)cc1)c1ccccc1
TGI (MCF7:TAM1 [12]): inactive

CC(=O)Nc1cc(-c2cn(C)c3c(=O)[nH]ccc23)cc2c1ccn2C(C)(c1ccccn1)c1ccccn1
IC50 [3]: 8.3 nM
IC50 [1]: 11 nM
IC50 [4]: 21.6 nM

CC/C(=C(\c1ccc(O)cc1)c1ccc(OCCN(C)C)cc1)c1ccccc1
growth inhibition (GI) (MCF7:CFR [5]): inactive

CC(=O)O[C@H]1C(=O)[C@@]2(C)[C@H]([C@H](OC(=O)c3ccccc3)[C@]3(O)C[C@H](OC(=O)[C@H](O)[C@@H](NC(=O)c4ccccc4)c4ccccc4)C(C)=C1C3(C)C)[C@]1(OC(C)=O)CO[C@@H]1C[C@@H]2O [PACLITAXEL]
inhibition at 10 µM (CYP2C8): 80.9%

Cn1cc(-c2cc(NS(C)(=O)=O)c3ccn(CC4(C)COC4)c3c2)c2cc[nH]c(=O)c21
IC50 [3]: 180 nM
IC50 [1]: 134 nM

CC(C)C(=O)Nc1cc(-c2cn(C)c3c(=O)[nH]ccc23)cc2c1ccn2C(C)(c1ccccn1)c1ccccn1
IC50 [3]: 13 nM
IC50 [1]: 17 nM
IC50 [4]: 62.8 nM

Cc1ncc2n1-c1ccc(Cl)cc1C(c1ccccc1F)=NC2 [MIDAZOLAM]
inhibition at 10 µM (CYP3A4): 99.5%

Cn1cc(-c2cc(NS(C)(=O)=O)c3ccn(C(C)(c4ccccn4)c4ccccn4)c3c2)c2cc[nH]c(=O)c21
IC50 [3]: 12.9 nM
IC50 [1]: 10 nM
IC50 [4]: 12.7 nM
